According to ChEMBL document CHEMBL2321795, “Solubility-driven optimization of (pyridin-3-yl) benzoxazinyl-oxazolidinones leading to a promising antibacterial agent” (J Med Chem, 2013):
In brackets after ≈: the same amount, converted by molar mass.

Experiments:
Staphylococcus aureus [1] = assay: Antibacterial activity against methicillin-resistant Staphylococcus aureus after 16 hrs by NCCLS agar dilution method; format: functional
Summary of the method: (§1)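 Agar dilution MIC. Stocks were 320 μg/mL in 50% aqueous DMSO, 2-fold serially diluted in sterile water, then diluted 10-fold into Mueller–Hinton agar to give 16–0.03125 μg/mL final. Organisms were grown in MH broth at 35 °C for 8 h and adjusted to 0.5 McFarland. They were spotted onto drug-containing plates with a multipoint inoculator and incubated at 35 °C for 16 h. Linezolid was the positive control.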

[2] = test system: Staphylococcus epidermidis; assay: Antibacterial activity against methicillin-sensitive Staphylococcus epidermidis after 16 hrs by NCCLS agar dilution method; format: functional; summary of the method: as §1
Enterococcus faecalis = assay: Antibacterial activity against Enterococcus faecalis after 16 hrs by NCCLS agar dilution method; format: functional
Summary of the method: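 Agar dilution MIC per NCCLS, 6 E. faecalis strains. Stock was 320 μg/mL in 50% water/DMSO, serially 2-fold diluted in sterile water, then 10-fold into Mueller–Hinton agar to give 16–0.03125 μg/mL final. Inocula came from MH broth cultures grown 8 h at 35 °C, adjusted to 0.5 McFarland and spotted by multipoint inoculator. Plates were read after 16 h at 35 °C.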

Staphylococcus aureus [3] = assay: Antibacterial activity against methicillin-sensitive Staphylococcus aureus after 16 hrs by NCCLS agar dilution method; format: functional; summary of the method: as §1
[4] = test system: Staphylococcus epidermidis; assay: Antibacterial activity against methicillin-resistant Staphylococcus epidermidis after 16 hrs by NCCLS agar dilution method; format: functional; summary of the method: as §1
Streptococcus pneumoniae = assay: Antibacterial activity against penicillin-resistant Streptococcus pneumoniae after 16 hrs by NCCLS agar dilution method; format: functional; summary of the method: as §1
[5] = Oral bioavailability in Sprague-Dawley rat at 10 mg/kg; format: ADME, organism-based; details: Sprague-Dawley, in vivo
Summary of the method: (§2)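 Rats were dosed orally or by intravenous injection. For prodrugs, all parameters were based on the active parent antibacterial detected in plasma, and each prodrug dose was also given as an equivalent parent dose. Parameters were Cmax, Tmax, elimination T1/2, AUC from the concentration–time curve, clearance and oral bioavailability F.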

[6] = Elimination half life in Sprague-Dawley rat at 10 mg/kg, po by LC-MS analysis; format: ADME, organism-based; design: dose 10 mg/kg, route oral; details: in vivo, read-out: beta t1/2 (converted); summary of the method: as §2
[7] = Elimination half life in Sprague-Dawley rat at 10 mg/kg, iv by LC-MS analysis; format: ADME, organism-based; design: dose 10 mg/kg, route intravenous; details: in vivo, read-out: beta t1/2 (converted); summary of the method: as §2
[8] = Tmax in Sprague-Dawley rat at 10 mg/kg, po by LC-MS analysis; format: ADME, organism-based; design: dose 10 mg/kg, route oral; details: in vivo; summary of the method: as §2
[9] = Cmax in Sprague-Dawley rat at 10 mg/kg, po by LC-MS analysis; format: ADME, organism-based; design: dose 10 mg/kg, route oral; details: in vivo; summary of the method: as §2
[10] = AUC in Sprague-Dawley rat at 10 mg/kg, po by LC-MS analysis; format: ADME, organism-based, Plasma; design: dose 10 mg/kg, route oral; details: Sprague-Dawley, plasma; summary of the method: as §2
[11] = AUC in Sprague-Dawley rat at 10 mg/kg, iv by LC-MS analysis; format: ADME, organism-based; design: dose 10 mg/kg, route intravenous; details: plasma
Summary of the method: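 Rats dosed orally or by intravenous injection. AUC is the area under the plasma concentration–time curve. For the prodrug entries, all PK values were based on the amount of the active parent antibacterial detected, not the administered prodrug.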

[12] = Clearance in Sprague-Dawley rat at 10 mg/kg, iv by LC-MS analysis; format: ADME, organism-based; design: dose 10 mg/kg, route intravenous; details: in vivo; summary of the method: as §2
[13] = test system: Staphylococcus epidermidis; assay: Antibacterial activity against linezolid-resistant Staphylococcus epidermidis after 16 hrs by NCCLS agar dilution method; format: functional; summary of the method: as §1
Staphylococcus aureus [14] = assay: Antibacterial activity against Staphylococcus aureus ATCC 29213 after 16 hrs by NCCLS agar dilution method; format: functional; details: ATCC 29213, 16 h; summary of the method: as §1
Staphylococcus aureus [15] = assay: Antibacterial activity against methicillin-sensitive Staphylococcus aureus ATCC 19636 infected in po dosed systemic infection mouse model administered 1 hr post infection measured after 48 hrs; format: functional; details: ATCC 19636, po
Summary of the method: (§3)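 Female ICR mice weighing 20–22 g, six per group, received 0.5 mL of 10⁷–10⁸ CFU/mL S. aureus intraperitoneally as a lethal systemic challenge. Dosing was oral or intravenous 1 h post-infection at 2.5, 5, 10 and 20 mg/kg, with linezolid as comparator.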

Enterococcus faecium = assay: Antibacterial activity against linezolid-resistant Enterococcus faecium after 16 hrs by NCCLS agar dilution method; format: functional; summary of the method: as §1
Staphylococcus aureus [16] = assay: Antibacterial activity against linezolid-resistant Staphylococcus aureus after 16 hrs by NCCLS agar dilution method; format: functional; summary of the method: as §1
Staphylococcus aureus [17] = assay: Antibacterial activity against methicillin-sensitive Staphylococcus aureus ATCC 19636 infected in iv dosed systemic infection mouse model administered 1 hr post infection measured after 48 hrs; format: functional; details: ATCC 19636, iv; summary of the method: as §3
[18] = Aqueous solubility of the compound; details: aqueous (not further specified)

| SMILES | MIC (Staphylococcus aureus [1]) [µg/mL] | MIC [2] [µg/mL] | MIC (Enterococcus faecalis) [µg/mL] | MIC (Staphylococcus aureus [3]) [µg/mL] | MIC [4] [µg/mL] | MIC (Streptococcus pneumoniae) [µg/mL] | also measured |
| --- | --- | --- | --- | --- | --- | --- | --- |
| CN1CCN(c2ccc(-c3ccc4c(c3)OC[C@H]3[C@H](CO)OC(=O)N43)cn2)C(=O)C1 | 2 (≈ 4.87 µM) | 2 (≈ 4.87 µM) | 16 (≈ 39 µM) | 2 (≈ 4.87 µM) | 2 (≈ 4.87 µM) | 4 (≈ 9.75 µM) |  |
| O=C1O[C@@H](CO)[C@@H]2COc3cc(-c4ccc(N5C[C@@H]6CCCN[C@@H]6C5)nc4)ccc3N12 | 8 (≈ 18.9 µM) | 4 (≈ 9.47 µM) | 16 (≈ 37.9 µM) | 4 (≈ 9.47 µM) | 4 (≈ 9.47 µM) | 8 (≈ 18.9 µM) |  |
| CN1C[C@H](c2ccc(-c3ccc4c(c3)OC[C@H]3[C@H](CO)OC(=O)N43)cn2)OC1=O | 1 (≈ 2.52 µM) | 0.5 (≈ 1.26 µM) | 2 (≈ 5.03 µM) | 1 (≈ 2.52 µM) | 1 (≈ 2.52 µM) | 2 (≈ 5.03 µM) |  |
| CN1CCC(Oc2ccc(-c3ccc4c(c3)OC[C@H]3[C@H](CO)OC(=O)N43)cn2)CC1 | 4 (≈ 9.72 µM) | 4 (≈ 9.72 µM) | > 32 | 4 (≈ 9.72 µM) | 8 (≈ 19.4 µM) | 16 (≈ 38.9 µM) |  |
| O=C1COCCN1c1ccc(-c2ccc3c(c2)OC[C@H]2[C@H](CO)OC(=O)N32)cn1 | 1 (≈ 2.52 µM) | 2 (≈ 5.03 µM) | 2 (≈ 5.03 µM) | 2 (≈ 5.03 µM) | 2 (≈ 5.03 µM) | 2 (≈ 5.03 µM) |  |
| CN1C[C@@H](c2ccc(-c3ccc4c(c3)OC[C@H]3[C@H](COP(=O)(O)O)OC(=O)N43)cn2)OC1=O.N=C(N)NCCC[C@H](N)C(=O)O.N=C(N)NCCC[C@H](N)C(=O)O |  |  |  |  |  |  | bioavailability [5]: 34.8%; half-life [6]: 3.88 h; half-life [7]: 9.43 h; Tmax [8]: 0.38 h; Cmax [9]: 170 ng/mL; AUC [10]: 523 ng·h/mL; AUC [11]: 1440 ng·h/mL; clearance [12]: 56.2 mL/min/kg |
| CC(=O)NC[C@H]1CN(c2ccc(N3CCOCC3)c(F)c2)C(=O)O1 [LINEZOLID] | 1 (≈ 2.96 µM) | 1 (≈ 2.96 µM) |  | 1 (≈ 2.96 µM) | 2 (≈ 5.93 µM) |  | MIC [13]: 8 µg/mL (≈ 23.7 µM); MIC (Staphylococcus aureus [14]): 1 µg/mL (≈ 2.96 µM); ED50 (Staphylococcus aureus [15]): 8.28 mg/kg; MIC (Enterococcus faecium): 16 µg/mL (≈ 47.4 µM); MIC (Staphylococcus aureus [16]): > 8 µg/mL; ED50 (Staphylococcus aureus [17]): 7.07 mg/kg |
| NCC1CN(c2ccc(-c3ccc4c(c3)OC[C@H]3[C@H](CO)OC(=O)N43)cn2)C(=O)O1 (stereo partly drawn) | 1 (≈ 2.42 µM) | 0.5 (≈ 1.21 µM) | 1 (≈ 2.42 µM) | 1 (≈ 2.42 µM) | 2 (≈ 4.85 µM) | 2 (≈ 4.85 µM) |  |
| O=C1O[C@@H](CO)[C@@H]2COc3cc(-c4ccc(Cn5cnnn5)nc4)ccc3N12 | 2 (≈ 5.26 µM) | 1 (≈ 2.63 µM) | 4 (≈ 10.5 µM) | 2 (≈ 5.26 µM) | 1 (≈ 2.63 µM) | 4 (≈ 10.5 µM) |  |
| CN1CCN(c2ccc(-c3ccc4c(c3)OC[C@H]3[C@H](CO)OC(=O)N43)cn2)CC1 | 4 (≈ 10.1 µM) | 2 (≈ 5.04 µM) | 2 (≈ 5.04 µM) | 2 (≈ 5.04 µM) | 4 (≈ 10.1 µM) | 4 (≈ 10.1 µM) |  |
| CC(C)N1CCN(c2ccc(-c3ccc4c(c3)OC[C@H]3[C@H](CO)OC(=O)N43)cn2)C(=O)C1 | 2 (≈ 4.56 µM) | 2 (≈ 4.56 µM) | 16 (≈ 36.5 µM) | 2 (≈ 4.56 µM) | 2 (≈ 4.56 µM) | 4 (≈ 9.12 µM) |  |
| N#Cc1ccc(-c2ccc3c(c2)OC[C@H]2[C@H](COP(=O)([O-])[O-])OC(=O)N32)cn1.[Na+].[Na+] |  |  |  |  |  |  | half-life [6]: 3.17 h; Tmax [8]: 1.31 h; Cmax [9]: 15.2 ng/mL; AUC [10]: 81.1 ng·h/mL; solubility [18]: 15 mg/mL |
| NC1(c2ccc(-c3ccc4c(c3)OC[C@H]3[C@H](CO)OC(=O)N43)cn2)CC1 | 1 (≈ 2.83 µM) | 1 (≈ 2.83 µM) | 2 (≈ 5.66 µM) | 2 (≈ 5.66 µM) | 1 (≈ 2.83 µM) | 1 (≈ 2.83 µM) |  |
